Test results taken from ChEMBL document CHEMBL1129956, “4-substituted-3-phenylquinolin-2(1H)-ones: acidic and nonacidic glycine site N-methyl-D-aspartate antagonists with in vivo activity” (J Med Chem, 1997).
Activity calls are given as the source filed them. The rule behind the calls is not given here.

Columns and labels:
[1] = biological target: Glutamate receptor ionotropic, NMDA 1 (Rattus norvegicus, UniProt P35439); experiment: In vitro ability to displace [3H]L-689,560 binding to glycine site on the N-methyl-D-aspartate (NMDA) glutamate receptor 1 from rat cortical membranes
How it was run: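 Glycine-site antagonist [3H]L-689,560 displaced from rat cortex/hippocampus membranes. IC50 (concentration inhibiting 50% of specific binding) taken from 5-point inhibition curves as the geometric mean of at least three experiments. A compound giving under 50% inhibition at 100 μM in two experiments is reported as >100 μM.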

[2] = biological target: Glutamate NMDA receptor (Rattus norvegicus) (UniProt P35439+Q00959+Q00960+Q00961+Q62645+Q8VHN2+Q9R1M7); experiment: (§1) Evaluated to antagonize NMDA responses in a rat cortical slice preparations; format: functional
How it was run: (§2)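 Rat cortical slice preparation; antagonist-induced rightward shift of the NMDA concentration–response curve used to calculate apparent Kb; values are the means of three determinations.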

Mus musculus [3] = experiment: Evaluated in vivo for their ability to protect against audiogenic seizure in DBA/2 mice when administered 20 mg/kg ip 30 min prior to noise stimulation out of 8 mice tested; conditions: route intraperitoneal
Mus musculus [4] = experiment: compound was evaluated in vivo for their ability to protect against audiogenic seizure in DBA/2 mice when administered 20 mg/kg ip 30 min prior to noise stimulation out of 8 mice tested; format: functional; conditions: route intraperitoneal
How it was run: (§3)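 DBA/2 mice given compound intraperitoneally 30 min before noise stimulation, with protection from audiogenic seizure scored. Results are reported as an ED50 (mg/kg) or as number of mice protected per number tested at a single dose.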

[5] = biological target: Glutamate receptor ionotropic, NMDA 1 (Rattus norvegicus) (UniProt P35439); experiment: as §1; format: functional; how it was run: as §2
Mus musculus [6] = experiment: Compound was evaluated in vivo for their ability to protect against audiogenic seizure in DBA/2 mice when administered 20 mg/kg ip 30 min prior to noise stimulation out of 8 mice tested; format: functional; conditions: route intraperitoneal; how it was run: as §3
Mus musculus [7] = experiment: Compound was evaluated in vivo for their ability to protect against audiogenic seizure in DBA/2 mice when administered 20 mg/kg ip 30 min prior to noise stimulation out of 8 mice tested; conditions: route intraperitoneal
[8] = biological target: Glutamate receptor ionotropic, NMDA 1 (Rattus norvegicus) (UniProt P35439); experiment: In vitro ability to displace [3H]L-689,560 binding to glycine site on the N-methyl-D-aspartate glutamate receptor 1 from rat cortical membranes at […]
Mus musculus [9] = experiment: compound was evaluated in vivo for their ability to protect against audiogenic seizure in DBA/2 mice when dosed ip 30 min prior to noise stimulation and it is evaluated as ED50 value; format: functional; how it was run: as §3
Mus musculus [10] = experiment: compound was evaluated in vivo for their ability to protect against audiogenic seizure in DBA/2 mice when administered 50 mg/kg ip 30 min prior to noise stimulation out of 8 mice tested; format: functional; conditions: route intraperitoneal; how it was run: as §3
Mus musculus [11] = experiment: compound was evaluated in vivo for their ability to protect against audiogenic seizure in DBA/2 mice when administered 100 mg/kg ip 30 min prior to noise stimulation out of 8 mice tested; format: functional; conditions: route intraperitoneal; how it was run: as §3
[12] = biological target: Glutamate receptor ionotropic, NMDA 1 (Rattus norvegicus) (UniProt P35439); experiment: In vitro ability to displace [3H]L-689,560 binding to glycine site on the N-methyl-D-aspartate glutamate receptor 1 from rat cortical membranes at 10 uM
Mus musculus [13] = experiment: compound was evaluated in vivo for their ability to protect against audiogenic seizure in DBA/2 mice when administered 10 mg/kg ip 30 min prior to noise stimulation out of 8 mice tested; format: functional; conditions: route intraperitoneal; how it was run: as §3
Mus musculus [14] = experiment: In vivo ability to protect against audiogenic seizure in DBA/2 mice when administered 20 mg/kg ip 30 min prior to noise stimulation out of 8 mice tested; format: functional, organism-based; set-up: dose 20 mg/kg; how it was run: as §3
Mus musculus [15] = experiment: Evaluated in vivo for their ability to protect against audiogenic seizure in DBA/2 mice when administered 100 mg/kg ip 30 min prior to noise stimulation out of 8 mice tested; conditions: route intraperitoneal
Mus musculus [16] = experiment: compound was evaluated in vivo for their ability to protect against audiogenic seizure in DBA/2 mice when administered 20 mg/kg ip 30 min prior to noise stimulation (expressed as no of mice protected/tested); 1/8; format: functional, organism-based; set-up: dose 20 mg/kg; how it was run: as §3
Mus musculus [17] = experiment: Compound was evaluated in vivo for their ability to protect against audiogenic seizure in DBA/2 mice when dosed ip 30 min prior to noise stimulation; format: functional; how it was run: as §3
Mus musculus [18] = experiment: Compound was evaluated in vivo for their ability to protect against audiogenic seizure in DBA/2 mice when dosed ip 30 min prior to noise stimulation and it is evaluated as ED50 value; format: functional; how it was run: as §3

Row | IC50 [1] | Kb [2] | Compound | other results
1 | 1100 nM | – | COC(=O)Cc1c(-c2ccccc2)c(=O)[nH]c2cc(Cl)ccc12 | –
2 | 170 nM | – | O=C(O)CCc1c(-c2ccccc2)c(=O)[nH]c2cc(Cl)ccc12 | –
3 | 750 nM | – | N#CCCc1c(-c2ccccc2)c(=O)[nH]c2cc(Cl)ccc12 | –
4 | 3200 nM | – | CN(C)CCNc1c(-c2ccccc2)c(=O)[nH]c2cc(Cl)ccc12 | –
5 | 110 nM | 1250 nM | O=C(O)COc1c(-c2ccccc2)c(O)nc2cc(Cl)ccc12 | No. of mice protected (Mus musculus [3]): 3
6 | 500 nM | 4600 nM | COC(=O)CCc1c(-c2ccccc2)c(O)nc2cc(Cl)ccc12 | No. of mice protected (Mus musculus [4]): 0
7 | 1700 nM | – | CC(=O)COc1c(-c2ccccc2)c(O)nc2cc(Cl)ccc12 | Kb [5]: 11400 nM; No. of mice protected (Mus musculus [6]): 5
8 | > 100000 nM | – | COc1c(-c2ccccc2)c(=O)[nH]c2cc(Cl)ccc12 | –
9 | 2000 nM | > 3000 nM | Oc1nc2cc(Cl)ccc2c(NCc2ccccc2)c1-c1ccccc1 | No. of mice protected (Mus musculus [3]): 1
10 | 3500 nM | – | Cc1noc(CCc2c(-c3ccccc3)c(O)nc3cc(Cl)ccc23)n1 | No. of mice protected (Mus musculus [3]): 4
11 | 1100 nM | – | O=C(O)CC(=O)Nc1c(-c2ccccc2)c(=O)[nH]c2cc(Cl)ccc12 | –
12 | – | > 10000 nM | N#CCCc1c(-c2ccccc2)c(O)nc2cc(Cl)ccc12 | No. of mice protected (Mus musculus [3]): 0
13 | 11000 nM | – | CN(C)CCOc1c(-c2ccccc2)c(O)nc2cc(Cl)ccc12 | –
14 | 1190 nM | – | O=c1[nH]c2cc(Cl)ccc2c(NS(=O)(=O)c2ccccc2)c1-c1ccccc1 | –
15 | ~50000 nM | – | CO/N=C(\C)COc1c(-c2ccccc2)c(O)nc2cc(Cl)ccc12 | No. of mice protected (Mus musculus [7]): 0
16 | – | 2200 nM | O=C(O)CCc1c(-c2ccccc2)c(O)nc2cc(Cl)ccc12 | No. of mice protected (Mus musculus [4]): 1
17 | – | – | COC(=O)c1c(-c2ccccc2)c(O)nc2cc(Cl)ccc12 | inhibition [8]: 69%
18 | – | 880 nM | O=c1[nH]c2cc(Cl)ccc2c(O)c1-c1ccccc1 | ED50 (Mus musculus [9]): 4.5 mg/kg
19 | > 100000 nM | – | O=C(NCc1ccccc1)c1c(-c2ccccc2)c(=O)[nH]c2cc(Cl)ccc12 | –
20 | – | 4500 nM | O=C(O)C(=O)Nc1c(-c2ccccc2)c(O)nc2cc(Cl)ccc12 | No. of mice protected (Mus musculus [3]): 0

Row | IC50 [1] | Kb [2] | Compound | other results
21 | – | 2900 nM | O=S(=O)(Nc1c(-c2ccccc2)c(O)nc2cc(Cl)ccc12)c1ccccc1 | No. of mice protected (Mus musculus [3]): 1
22 | 4200 nM | – | CN(C)CCCNc1c(-c2ccccc2)c(O)nc2cc(Cl)ccc12 | No. of mice protected (Mus musculus [10]): 1; No. of mice protected (Mus musculus [11]): 6
23 | – | – | CN(C)CCNC(=O)Cc1c(-c2ccccc2)c(O)nc2cc(Cl)ccc12 | inhibition [12]: 29%; No. of mice protected (Mus musculus [3]): 0
24 | – | – | NC(=O)COc1c(-c2ccccc2)c(O)nc2cc(Cl)ccc12 | Kb [5]: 3100 nM; No. of mice protected (Mus musculus [6]): 0
25 | 900 nM | – | O=C(O)c1c(-c2ccccc2)c(=O)[nH]c2cc(Cl)ccc12 | –
26 | – | – | O=C(O)c1c(-c2ccccc2)c(O)nc2cc(Cl)ccc12 | Kb [5]: 1300 nM; No. of mice protected (Mus musculus [6]): 1
27 | 1200 nM | – | N#CCOc1c(-c2cccc(Oc3ccccc3)c2)c(O)nc2cc(Cl)ccc12 | No. of mice protected (Mus musculus [13]): 1; No. of mice protected (Mus musculus [3]): 8
28 | – | 560 nM | O=C(O)COc1c(-c2cccc(Oc3ccccc3)c2)c(O)nc2cc(Cl)ccc12 | No. of mice protected (Mus musculus [3]): 0
29 | 2800 nM | – | Oc1nc2cc(Cl)ccc2c(OCc2ccccn2)c1-c1ccccc1 | No. of mice protected (Mus musculus [6]): 1
30 | 14700 nM | – | CC(=O)Nc1c(-c2ccccc2)c(O)nc2cc(Cl)ccc12 | No. of mice protected (Mus musculus [14]): inactive
31 | 6700 nM | – | Nc1c(-c2ccccc2)c(=O)[nH]c2cc(Cl)ccc12 | –
32 | – | 1600 nM | Oc1nc2cc(Cl)ccc2c(CCc2nnn[nH]2)c1-c1ccccc1 | No. of mice protected (Mus musculus [15]): 0
33 | – | 12000 nM | CN(C)CCNc1c(-c2ccccc2)c(O)nc2cc(Cl)ccc12 | No. of mice protected (Mus musculus [3]): 0; No. of mice protected (Mus musculus [11]): 8
34 | 25000 nM | – | CN(C)CCNC(=O)C(=O)Nc1c(-c2ccccc2)c(O)nc2cc(Cl)ccc12 | No. of mice protected (Mus musculus [3]): 2
35 | > 100000 nM | – | CCc1c(-c2ccccc2)c(O)nc2cc(Cl)ccc12 | –
36 | – | 10500 nM | Nc1c(-c2ccccc2)c(O)nc2cc(Cl)ccc12 | –
37 | 420 nM | 3400 nM | Nc1c(-c2cccc(Oc3ccccc3)c2)c(O)nc2cc(Cl)ccc12 | No. of mice protected (Mus musculus [3]): 2
38 | 420 nM | – | NC(=O)COc1c(-c2ccccc2)c(=O)[nH]c2cc(Cl)ccc12 | –
39 | – | 4000 nM | COC(=O)Cc1c(-c2ccccc2)c(O)nc2cc(Cl)ccc12 | No. of mice protected (Mus musculus [3]): 1
40 | 2700 nM | – | COC(=O)C(=O)Nc1c(-c2ccccc2)c(O)nc2cc(Cl)ccc12 | ED50 (Mus musculus [16]): inactive

Row | IC50 [1] | Kb [2] | Compound | other results
41 | – | – | O=c1[nH]c2cc(Cl)ccc2c(O)c1-c1cccc(Oc2ccccc2)c1 | ED50 (Mus musculus [9]): 0.9 mg/kg
42 | > 100000 nM | – | O=C(Cc1ccccc1)Nc1c(-c2ccccc2)c(O)nc2cc(Cl)ccc12 | –
43 | ~10000 nM | – | Oc1nc2cc(Cl)ccc2c(OCc2ccccc2)c1-c1ccccc1 | –
44 | > 100000 nM | – | O=c1[nH]c2cc(Cl)ccc2cc1-c1ccccc1 | –
45 | 190 nM | – | NC(=O)CCc1c(-c2ccccc2)c(=O)[nH]c2cc(Cl)ccc12 | –
46 | 270 nM | 2200 nM | CS(=O)(=O)Nc1c(-c2ccccc2)c(O)nc2cc(Cl)ccc12 | No. of mice protected (Mus musculus [3]): 0
47 | 24 nM | – | O=C(O)COc1c(-c2cccc(Oc3ccccc3)c2)c(=O)[nH]c2cc(Cl)ccc12 | –
48 | 3200 nM | 960 nM | COC(=O)COc1c(-c2ccccc2)c(O)nc2cc(Cl)ccc12 | No. of mice protected (Mus musculus [11]): 1
49 | – | 11600 nM | O=C(O)CC(=O)Nc1c(-c2ccccc2)c(O)nc2cc(Cl)ccc12 | No. of mice protected (Mus musculus [3]): 2
50 | > 100000 nM | – | CNc1c(-c2ccccc2)c(=O)[nH]c2cc(Cl)ccc12 | –
51 | – | 1400 nM | O=C(O)Cc1c(-c2ccccc2)c(O)nc2cc(Cl)ccc12 | No. of mice protected at 20 mg/kg (Mus musculus [4]): 0 mg/kg
52 | 320 nM | – | N#CCOc1c(-c2ccccc2)c(O)nc2cc(Cl)ccc12 | ED50 (Mus musculus [17]): 16.3 mg/kg; Kb [5]: 4700 nM
53 | 240 nM | – | O=c1[nH]c2cc(Cl)ccc2c(CCc2nn[nH]n2)c1-c1ccccc1 | –
54 | 11600 nM | – | CN(C)C(=O)COc1c(-c2ccccc2)c(O)nc2cc(Cl)ccc12 | –
55 | 160 nM | – | O=C(O)Cc1c(-c2ccccc2)c(=O)[nH]c2cc(Cl)ccc12 | –
56 | 780 nM | – | C/C(COc1c(-c2ccccc2)c(O)nc2cc(Cl)ccc12)=N\O | ED50 (Mus musculus [18]): 9.4 mg/kg; Kb [5]: 2800 nM
57 | 580 nM | – | O=C(O)C(=O)Nc1c(-c2ccccc2)c(=O)[nH]c2cc(Cl)ccc12 | –
58 | > 100000 nM | – | CN(C)c1c(-c2ccccc2)c(=O)[nH]c2cc(Cl)ccc12 | –
59 | – | 2900 nM | NC(=O)CCc1c(-c2ccccc2)c(O)nc2cc(Cl)ccc12 | No. of mice protected (Mus musculus [3]): 1
